Source: PMC9894006 (Journal of Insect Science, 2023)
Several values for one entry are separate records, joined by “and”; a condition that tells them apart may be missing. Equal entries are not always repeated. Each block holds one molecule with its values, some of them ahead of it.

Assays:
recombinant BodoOBP10 [1] = molecular target: T1, recombinant BodoOBP10 (Bradysia odoriphaga, UniProt A0A2S0X9G4); test: Binding curve of the fluorescence reporter 1-NPN
T1 sequence (A0A2S0X9G4 20-144): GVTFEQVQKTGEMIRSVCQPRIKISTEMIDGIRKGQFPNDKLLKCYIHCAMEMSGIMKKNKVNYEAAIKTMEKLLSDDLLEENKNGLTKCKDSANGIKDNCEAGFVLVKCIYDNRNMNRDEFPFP
Outline: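 Recombinant BodoOBP10 was expressed in E. coli BL21(DE3) from pBM30 with 0.5 mM IPTG for 12 h at 28°C. Inclusion bodies were solubilised in 50 mM Tris pH 6.8 with 0.2% Triton X-100 and 6 M guanidine HCl. Protein was Ni-affinity purified and the His tag removed by enterokinase. Protein stock was 2 µM in 20 mM Tris-HCl pH 7.4; 1-NPN stock was 1 mM in methanol. Ex 337 nm, em 350–500 nm, 10-nm slit; triplicate means.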

B. odoriphaga females = conditions: ref Yang et al. 2019; cited from earlier work
recombinant BodoOBP10 [2] = molecular target: T1, recombinant BodoOBP10; test: Competitive fluorescence binding assay with 1-NPN as reporter; conditions: competitive dissociation constant from IC50, 1-NPN reporter
Outline: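 Refolded, Ni-purified, tag-cleaved BodoOBP10 (2 µM stock, 20 mM Tris-HCl pH 7.4) was titrated with test compounds (1 mM methanol stocks) displacing the 1-NPN reporter. Ex 337 nm, em 350–500 nm. IC50 is the ligand concentration halving initial fluorescence. Ki = [IC50]/(1 + [1-NPN]/K1-NPN), using free 1-NPN and the protein/1-NPN dissociation constant. Triplicate means.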

[3] = system: antennae of adult B. odoriphaga; conditions: ref Yang et al. 2019; cited from earlier work
[4] = system: antennae of B. odoriphaga adult females; test: Electroantennogram; design: species or system Bradysia odoriphaga; conditions: odorant at 10 μg/μL, adult females 12 h after emergence
Outline: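 30 nL of 6 μg/μL dsOBP10 or dsGFP was injected into one-day-old pupal abdomens; knockdown was checked by RT-qPCR in triplicate. Antennae of females 12 h post-emergence were detached, base on reference and tip on recording glass electrodes. Stimulus was 10 μl of a 10 μg/μL sulfur volatile on filter paper, pipetted after 10 s. Hexane control was given before and after. Ten replicates; one-way ANOVA with Tukey, means ± SE.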

male B. odoriphaga = conditions: ref Li et al. 2008; cited from earlier work

SMILES: c1ccc(Nc2cccc3ccccc23)cc1 [1-NPN, N-phenyl-1-naphthylamine]
- Ki (recombinant BodoOBP10 [1]): 0.78 µM

SMILES: C=CCSSCC=C [Diallyl disulfide]
- female oviposition (B. odoriphaga females): stimulate female oviposition
- Ki (recombinant BodoOBP10 [2]): 8.01 µM and < 10 µM
- EAG responses / antennal preference of B. odoriphaga adults [3]: stimulate the EAG responses
- EAG response in dsOBP10-injected insects compared with control (dsGFP-injected) [4]: significantly reduced
- EAG response in dsOBP10-injected insects compared with control (dsGFP-injected) ([4]; listed as diallyl disulﬁde): reduced

- Ki (recombinant BodoOBP10 [2]): > 50 µM
SMILES: CCCCCCCCCCCCCCCCC [n- Heptadecane, n-Heptadecane]
- behavioral responses in male B. odoriphaga (male B. odoriphaga): can lead to behavioral responses
